Measured values: PMC3204611 (Cancer prevention research (Philadelphia, Pa.), 2010)
Entries after “also recorded” stand apart in the source; their conditions may differ. Read-outs that look alike come from different tables or passages of the source.

Legend:
[1] = test system: N-methyl-N-nitrosourea (MNU)-induced mammary cancer; conditions: cited from earlier work; for average tumors per animal: controls 6.0
[2] = rats, 7 days, cited from earlier work
[3] = Toxicity / adverse events; type: in vivo, human
Outline: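 Healthy adults aged 18-65 years took one oral dose (5, 10 or 20 mg) in the morning on an empty stomach. Dose cohorts were escalated in sequence and subjects stayed 24 h as inpatients. Toxicity was assessed on day 8, with contact on day 30, and graded by NCI-CTCAE. Serum TG was taken at screening, 24 h and day 8. Dose versus TG change was tested by Jonckheere-Terpstra.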

[4] = test system: human breast cancer cells; conditions: cited from earlier work
[5] = test system: colony formation; conditions: 0.1 μmol/L (29 ng/mL); cited from earlier work
[6] = test system: RAR; conditions: relative to 9-cis-RA and other RA; cited from earlier work
[7] = test system: Human hepatocytes; conditions: treatment up to 50 μmol/L; cited from earlier work
[8] = Single-dose pharmacokinetics of 9cUAB30 in healthy volunteers; type: in vivo, human
[9] = Stability of 9cUAB30 in spiked human plasma and urine stored at -70 °C; type: in vitro ADME
Outline: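 Blank human plasma and urine were spiked from a 1 μg/mL stock standard to 10 and 40 ng/mL (plasma, urine) and 100 ng/mL (urine only), then held at -70 °C for 12 weeks. Samples were run in triplicate by LC-MS/MS after liquid-liquid extraction with 9-cis-RA as internal standard. LLOQ was 1.56 ng/mL.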

[10] = doses significantly higher than needed for chemopreventive activity; cited from earlier work
[11] = test system: KLF4-mediated tumor initiation; conditions: cited from earlier work
[12] = single dose 5, 10 or 20 mg, 14 subjects
[13] = single dose 5, 10 or 20 mg, all subjects n = 14

CC/C(=C(\c1ccccc1)c1ccc(OCCN(C)C)cc1)c1ccccc1 [tamoxifen, reference compound]
average tumors per animal ([1]; tamoxifen 0.4 mg/kg of diet): 4.6 tumors per animal

CC1=C(/C=C/C(C)=C\C=C\C(C)=C\C(=O)O)C(C)(C)CCC1 [9-cis-RA, 9-cis-retinoic acid, reference compound]
increase of serum TGs compared to untreated controls ([2]; 60 mg/kg of diet): 5 fold

CC(=C/C=C/C(C)=C/C(=O)O)/C=C1\CCCc2ccccc21 [9cUAB30, (2E,4E,6Z,8E)-8-(3′,4′-Dihydro-1′(2′H)-naphthalen-1′-ylidene)-3,7-dimethyl-2,4,6-octatrienoic Acid]
patients with grade 2 toxicity ([3]; 10-mg dose level, 6 subjects): 1 | Mean TG levels ([3]; day 8, all subjects, screening 116 ± 34.8): 114 ± 44.5 | change in TG levels from baseline ([3]; differences between the treatment groups 5, 10, 20 mg): not statistically significant; also recorded: did not significantly increase change in serum TGs | subjects with ≥ grade 2 toxicity ([3]; dose level 5 mg): No subjects | subjects with ≥ grade 2 toxicity ([3]; dose level 20 mg): No subjects | grade 3 or 4 toxicities [3, 12]: no grade 3 or 4 toxicities reported | patients experiencing grade 2 toxicity [3, 12]: 1 | tolerability [3, 12]: well tolerated | Diarrhea, Grade II, patients (%) [3, 13]: 0 | Dizziness, Grade I, patients (%) [3, 13]: 0 | Elevated chloride, Grade II, patients (%) [3, 13]: 0 | Elevation in cholesterol, Grade II, patients (%) [3, 13]: 0 | Elevation in triglycerides, Grade II, patients (%) [3, 13]: 0 | Fatigue, Grade I, patients (%) [3, 13]: 0 | Headache, Grade II, patients (%) [3, 13]: 0 | Nasal congestion, Grade II, patients (%) [3, 13]: 0 | Nausea and vomiting, Grade I, patients (%) [3, 13]: 0 | Reduced hemoglobin, Grade II, patients (%) [3, 13]: 0 | effect on serum TG levels ([2]; 200 or 800 mg/kg of diet): did not affect serum TG levels | cell proliferation [4]: significant inhibition of cell proliferation | colony formation, % of untreated cells [5]: 62% | RAR-binding activity [6]: little or no RAR-binding activity | cytotoxicity [7]: no signs of cytotoxicity | dose required to achieve maximal concentrations of 0.294 μg/mL ([8]; assuming 1 compartment, first-order elimination, extrapolated from 20-mg dose): 60 mg | CL renal ([8]; human, urine and plasma, po): 0.3 to 1.72 mL/min | oral availability ([8]; single oral dose, fasted healthy volunteers): orally available | decrease of MNU-induced mammary cancer incidence compared to controls ([1]; 200 mg/kg/d diet): 63% | average tumors per animal ([1]; 9cUAB30 150 mg/kg of diet): 4.3 tumors per animal | stability in plasma ([9]; human plasma, −70 °C, 10 and 40 ng/mL): stable for 12 weeks | stability in urine ([9]; human urine, −70 °C, 10, 40 and 100 ng/mL): stable for 12 weeks | toxicity in animal models [10]: toxicity was not reported | concentration required to prevent KLF4-mediated tumor initiation [11]: 1 µmol/L | concentration required to prevent KLF4-mediated tumor initiation ([11]; printed conversion of 1 μmol/L): 294 ng/mL
